One series concerns HSV-1 McKrae strain. As to the kind of experiment: Plaque reduction assay, HSV-1 in Vero cells. Type of series: cell-based, herpes simplex virus type 1. The following applies: Human alphaherpesvirus 1, Vero, 96 h. Summed up:
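Confluent Vero monolayers in 24-well plates infected with 100 pfu McKrae strain per well, adsorbed 1 h at 37°C, washed with Hanks' BSS. Agar overlay containing compound dilutions applied to triplicate wells, alongside triplicate cell and virus controls. Day 4: methanol:acetic acid (3:1) fixation, 1% crystal violet stain, plaque count. IC50 calculated from dose-response plots; selectivity index taken as TC50/IC50.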
For orientation: Plaque reduction counts the foci of infection that form in a cell layer.

A further series deals with Vero cells. As to the kind of experiment: Initial cytotoxicity study. The following applies: at 100 μM concentration. Type of series: cell-based, African green monkey. Summed up:
(§1)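 Confluent monolayers in triplicate wells of 24-well plates, exposed to compounds diluted from 0.1M DMSO stocks in growth medium (final 10−4 M to 10−8 M). A DMSO co-solvent control was run for each dilution and compared with cell controls. Cytotoxicity scored by abnormal morphology: clumping, detachment or rounding up of cells. Scored +/−.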

In a further series the test system is A549 cells. As to the kind of experiment: Initial cytotoxicity study. Type of series: cell-based, Human. To be noted: at 100 μM concentration. The gist of the method: as §1

Turning to `Nc1nc2c(ncn2COCCO)c(=O)[nH]1` [Acyclovir, acyclovir], 1800 nM corresponded to half-maximal inhibition in the series with HSV-1 McKrae strain (IC50). For the same compound, the Cytotoxicity result in the series on Vero cells is recorded as “− (Vero cells)”. With `Nc1ccn(C[C@@H](CO)OCP(=O)(O)O)c(=O)n1` [Cidofovir], the Cytotoxicity entry in the series on A549 cells is reported as “− (A549 cells)”.

Source of the values: publication PMC7125830 (Antiviral Research, 1999).
